Data reported in PMC12034384 (ImmunoHorizons, 2025).

Key:
Jurkat = test: Cytotoxicity of peptides; type: cell-based, human; details: Fig. S1; concentrations up to 100 μM
murine CD4+ T cells = test: IL-2 production of murine CD4+ T cells after anti-CD3/anti-CD28, ELISA; type: cell-based; details: 30 min preincubation, anti-CD3/anti-CD28 48 h, n = 4
In short: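 CD4⁺ T cells were purified from mouse spleen with a CD4⁺ isolation kit and cultured in RPMI 1640, 10% FBS, 50 μM 2-mercaptoethanol. After 30 min preincubation with test or control peptide, cells were stimulated 48 h on immobilized anti-mouse CD3 (145-2C11, 3 μg/ml) plus anti-CD28 (PV-1, 1 μg/ml). Mouse IL-2 in supernatant was measured by ELISA. Mean ± SEM, n = 4 independent experiments, Sidak's test.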

EL-4 cells = test: Spontaneous proliferation of EL-4 cells; type: cell-based, murine; details: 30 min preincubation, WST-8, n = 3
In short: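 Murine EL-4 T lymphoma cells were grown in RPMI 1640 with 10% FBS and 50 μM 2-mercaptoethanol without stimulation. They were preincubated 30 min with test or control peptide, and spontaneous proliferation was read with WST-8 reagent. Mean ± SEM of 3 independent experiments; Sidak's multiple comparisons.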

Jurkat cells = test: IL-2 production after anti-CD3/anti-CD28 stimulation, ELISA; type: cell-based, human; details: 30 min preincubation, immobilized anti-CD3 (3 μg/ml)/anti-CD28 (1 μg/ml) 48 h, n = 4
In short: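 Jurkat cells were kept in RPMI 1640 with 10% FBS and 50 μM 2-mercaptoethanol. They were preincubated 30 min with test peptide or control peptide, then stimulated 48 h on immobilized anti-human CD3 (OKT3, 3 μg/ml) plus anti-CD28 (CD28.8, 1 μg/ml). Human IL-2 in supernatant was measured by ELISA. Mean ± SEM of 4 independent experiments, Sidak's test.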

[1] = test system: HeLa human epithelial-like cells; test: Spontaneous proliferation of HeLa cells; type: cell-based
[2] = cited from earlier work
murine B cells = test: IgM-mediated IL-6 and IL-10 production in murine B cells; type: cell-based; details: compared with iCont-treated B cells
EAE mice = test: Experimental autoimmune encephalomyelitis; type: in vivo, C57BL/6 mice
mice = test: Tolerability in treated mice; type: in vivo; details: within the effective concentration range; data not shown
[3] = test system: Ramos human B lymphoma cells; test: Spontaneous proliferation of Ramos cells; type: cell-based
STAP-1–ITK interaction = test: Coimmunoprecipitation, STAP-1–ITK interaction; type: binding, human; details: Fig. 2G
[4] = EAE mice, 40 µg/mouse i.v., vs iCont, n = 5
[5] = EAE mice, day 14 after MOG immunization, vs iCont, n = 10 to 12
[6] = EAE mice, day 14 after MOG immunization, vs iCont, n = 10 to 14

## RRRRRRRRGGDLTCLTEQNSTEKNCAKFTL [N73-92]
Jurkat
  cytotoxicity: high cytotoxicity at the concentration of 100 μM

## RRRRRRRRGGEYEHYWTELRGTTLFFYTD [N41-59]
Jurkat
  cytotoxicity: did not show significant cytotoxicity up to the concentration of 100 μM

## RRRRRRRRGGTDKKSIIYVDKLDIVDLTCL [N58-77]
Jurkat
  cytotoxicity: high cytotoxicity from the concentration of 3 μM

## RRRRRRRRGGPLYFEGFLLIKRSGYREYE [N26-43]
Jurkat
  cytotoxicity: high cytotoxicity from the concentration of 3 μM

## RRRRRRRRGGTTLFF [iSP1]
Murine CD4+ T cells
  IL-2 production upon TCR stimulation: inhibited in CD4^+ T cells
EL-4 cells
  spontaneous cell proliferation: exhibited suppressed cell proliferation
Jurkat cells
  IL-2 production following TCR stimulation: suppressed by iSP1 treatment in a concentration-dependent manner
[1]
  spontaneous proliferation: did not inhibit
[2]
  stability of cell-penetrating R8 sequence in vivo: unstable and easy to dissociate in vivo
Murine B cells
  IgM-mediated IL-6 production: no inhibition
  IgM-mediated IL-10 production: no inhibition
EAE mice; 40 µg/mouse i.v. every other day, days 8–20, vs iCont, n = 20
  area under the curve of EAE clinical score: significantly lower
EAE mice; [4]
  demyelination in spinal cord (Luxol Fast Blue staining): suppressed
  immune cell infiltration in spinal cord (H&E staining): suppressed
EAE mice; [5]
  frequency of Th1 cells (IFN-γ expressing) among CD4+ cells in CNS: significantly lower
  frequency of Th17 cells (IL-17 expressing) among CD4+ cells in CNS: significantly lower
EAE mice; [6]
  absolute number of Th1 cells (IFN-γ expressing CD4+ T cells) in CNS: significantly lower
  absolute number of Th17 cells (IL-17 expressing CD4+ T cells) in CNS: significantly lower
mice
  abnormal phenotypes in treated mice: did not show any abnormal phenotypes
[3]
  spontaneous proliferation: did not inhibit
STAP-1–ITK interaction
  STAP-1–ITK interaction: suppressed

## RRRRRRRRGGRRIFQERLKITALPLYFEGF [N12-31]
Jurkat
  cytotoxicity: high cytotoxicity from the concentration of 3 μM
